In publication PMC5116011 (The Journal of antibiotics, 2016):
≈ marks a conversion by molar mass, not a printed value. Read-outs that look alike come from different tables or passages of the source.

Experiments:
[1] = tested on: E. faecalis ATCC33186; test: MIC, microbroth dilution in Mueller-Hinton broth; format: cell-based; details: Enterococcus faecalis, ATCC33186, read-out: MIC EF
Method in brief: (§1)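 CLSI broth microdilution in cation-adjusted Mueller-Hinton broth. Inocula were grown from MH agar colonies in MH broth, with a final inoculum of 10^5 CFU/ml. Test compound final range was 200–0.2 µg/ml, incubated 37°C for 18–20 h. MIC was the lowest concentration preventing visible growth. Runs were at least duplicate, and the mean MIC was reported.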

[2] = tested on: S. pyogenes ATCC700294; test: MIC, microbroth dilution in Mueller-Hinton broth; format: cell-based; details: Streptococcus pyogenes, ATCC700294, read-out: MIC SPy
Method in brief: as §1

[3] = tested on: S. pneumoniae R6; test: MIC, microbroth dilution in Mueller-Hinton broth; format: cell-based; details: Streptococcus pneumoniae, R6, read-out: MIC SP
Method in brief: as §1

[4] = tested on: B. anthracis sterne; test: microbe, parasite or virus in culture; format: cell-based; details: Bacillus anthracis, read-out: MIC BA
[5] = tested on: B. subtilis ATCC23857; test: MIC, microbroth dilution in Mueller-Hinton broth; format: cell-based; details: Bacillus subtilis, ATCC23857, read-out: MIC BS
Method in brief: as §1

[6] = tested on: S. aureus -ATCC29213 (MSSA); test: MIC, microbroth dilution in Mueller-Hinton broth; format: cell-based; details: Staphylococcus aureus, read-out: MIC MSSA
Method in brief: as §1

[7] = tested on: S. aureus NRS 70 (MRSA); test: MIC, microbroth dilution in Mueller-Hinton broth; format: cell-based; details: Staphylococcus aureus, MRSA|NRS70, read-out: MIC MRSA
Method in brief: as §1

[8] = tested on: E. coli BW25113; test: MIC, microbroth dilution in Mueller-Hinton broth; format: cell-based, Escherichia coli; details: for MIC EC MH+BP/CCCP / MIC EC +: E. coli BW25113; for MIC EC MH+BP/CCCP: MH broth with 30 µg/ml 2,2′-bipyridyl and 50 µg/ml CCCP; for MIC EC +: with clavulanic acid (6µg/ml); for MIC: Escherichia coli, BW25113, read-out: MIC EC, E. coli BW25113, Mueller-Hinton broth (Table 2)
[9] = tested on: E. coli BW25113 ΔtolC derivative JW5503-1; test: MIC, microbroth dilution in Mueller-Hinton broth; format: cell-based, Escherichia coli; details: for MIC: Escherichia coli
[10] = tested on: P. vulgaris ATCC 33420; test: MIC, microbroth dilution in Mueller-Hinton broth; format: cell-based; details: Proteus vulgaris, ATCC33420, read-out: MIC PV
[11] = tested on: P. mirabilis ATCC 25933; test: MIC, microbroth dilution in Mueller-Hinton broth; format: cell-based; details: Proteus mirabilis, ATCC25933, read-out: MIC PM
[12] = tested on: P. aeruginosa PA01; test: MIC, microbroth dilution in Mueller-Hinton broth; format: cell-based, Pseudomonas aeruginosa; details: for MIC PA MH+BP/CCCP / MIC PA +: P. aeruginosa PA01; for MIC PA MH+BP/CCCP: MH broth with 30 µg/ml 2,2′-bipyridyl and 50 µg/ml CCCP; for MIC PA +: with clavulanic acid (6µg/ml); for MIC: Pseudomonas aeruginosa
[13] = tested on: E. coli BW25113 ΔampC derivative JW4111-2; format: cell-based, Escherichia coli; details: for MIC: Escherichia coli, BW25113, read-out: MIC ECΔampC −
[14] = BW25113, read-out: MIC ECΔtolC MH
[15] = BW25113, read-out: MIC ECΔtolC MH+BP

SMILES	MIC [1] [µg/mL]	MIC [2] [µg/mL]	MIC [3] [µg/mL]	MIC [4] [µg/mL]	MIC [5] [µg/mL]	MIC [6] [µg/mL]	MIC [7] [µg/mL]	MIC EC MH+BP/CCCP [8] [µg/mL]	MIC EC + [8] [µg/mL]	MIC [8] [µg/mL]	MIC ([9]; BW25113, read-out: MIC ECΔtolC) [µg/mL]	MIC [9, 14] [µg/mL]	MIC [9, 15] [µg/mL]	MIC [10] [µg/mL]	MIC [11] [µg/mL]	MIC PA MH+BP/CCCP [12] [µg/mL]	MIC PA + [12] [µg/mL]	MIC ([12]; PA01, read-out: MIC PA) [µg/mL]	MIC ([12]; PA01, read-out: MIC PA MH) [µg/mL]	MIC ([12]; PA01, read-out: MIC PA MH+BP) [µg/mL]	other results
CC(C)CC1NC(=O)C(C(=O)NC(C(=O)NC2C(=O)N3C2SC(C)(C)C3C(=O)O)c2ccccc2)=C1O (stereo not drawn) [Compound 1903]	25 (≈ 47.1 µM)	0.39 (≈ 0.735 µM)	0.39 (≈ 0.735 µM)	3.13 (≈ 5.9 µM)	1.56 (≈ 2.94 µM)	0.78 (≈ 1.47 µM)	25 (≈ 47.1 µM)	12.5 (≈ 23.6 µM)	12.5	50 (≈ 94.2 µM)	6.25 (≈ 11.8 µM)	6.2 (≈ 11.7 µM)	1.56 (≈ 2.94 µM)	25 (≈ 47.1 µM)	12.5 (≈ 23.6 µM)	1.56 (≈ 2.94 µM)	6.25	12.5 (≈ 23.6 µM)	12.5 (≈ 23.6 µM)	12.5 (≈ 23.6 µM)	MIC ECΔtolC MH+CCCP ([9]; E. coli BW25113 ΔtolC JW5503-1, MH broth containing 50 µg/ml CCCP): 1.56 µg/mL (≈ 2.94 µM); MIC ([12]; PA01, read-out: MIC PA MH+CCCP): 3.13 µg/mL (≈ 5.9 µM); MIC ([12]; PA01, read-out: MIC PA −): 12.5 µg/mL (≈ 23.6 µM); MIC [13]: 6.25 µg/mL (≈ 11.8 µM); MIC ECΔampC + [13]: 1.56 µg/mL
CC(C)(C)Oc1ccc(CC2NC(=O)C(C(=O)NC(C(=O)NC3C(=O)N4C3SC(C)(C)C4C(=O)O)c3ccccc3)=C2O)cc1 (stereo not drawn) [Compound 1905]	50 (≈ 78.5 µM)	0.78 (≈ 1.23 µM)	< 0.2	3.13 (≈ 4.92 µM)	3.13 (≈ 4.92 µM)	0.78 (≈ 1.23 µM)	50 (≈ 78.5 µM)	6.25 (≈ 9.82 µM)	12.5	25 (≈ 39.3 µM)	6.25 (≈ 9.82 µM)	6.25 (≈ 9.82 µM)	1.56 (≈ 2.45 µM)	50 (≈ 78.5 µM)	25 (≈ 39.3 µM)	0.78 (≈ 1.23 µM)	12.5	25 (≈ 39.3 µM)	25 (≈ 39.3 µM)	6.25 (≈ 9.82 µM)	MIC ECΔtolC MH+BP/CCCP ([9]; {}): 0.78 µg/mL (≈ 1.23 µM); MIC ECΔtolC MH+CCCP ([9]; {}): 1.56 µg/mL (≈ 2.45 µM); MIC ([12]; PA01, read-out: MIC PA MH+CCCP): 3.13 µg/mL (≈ 4.92 µM); MIC ([12]; PA01, read-out: MIC PA −): 25 µg/mL (≈ 39.3 µM); MIC ECΔampC + [13]: 12.5 µg/mL
CC(C)(C)OCC1NC(=O)C(C(=O)NC(C(=O)NC2C(=O)N3C2SC(C)(C)C3C(=O)O)c2ccccc2)=C1O (stereo not drawn) [Compound 1940]	25 (≈ 44.6 µM)	0.78 (≈ 1.39 µM)	0.78 (≈ 1.39 µM)	3.13 (≈ 5.58 µM)	3.13 (≈ 5.58 µM)	1.56 (≈ 2.78 µM)	25 (≈ 44.6 µM)	12.5 (≈ 22.3 µM)	12.5	50 (≈ 89.2 µM)	12.5 (≈ 22.3 µM)	12.5 (≈ 22.3 µM)	3.13 (≈ 5.58 µM)	50 (≈ 89.2 µM)	6.25 (≈ 11.1 µM)	6.25 (≈ 11.1 µM)	12.5	25 (≈ 44.6 µM)	25 (≈ 44.6 µM)	12.5 (≈ 22.3 µM)	MIC ECΔtolC MH+BP/CCCP ([9]; {}): 1.56 µg/mL (≈ 2.78 µM); MIC ECΔtolC MH+CCCP ([9]; {}): 6.25 µg/mL (≈ 11.1 µM); MIC ([12]; PA01, read-out: MIC PA MH+CCCP): 12.5 µg/mL (≈ 22.3 µM); MIC ([12]; PA01, read-out: MIC PA −): 25 µg/mL (≈ 44.6 µM); MIC [13]: 12.5 µg/mL (≈ 22.3 µM); MIC ECΔampC + [13]: 6.25 µg/mL
CN1CC(O)=C(C(=O)NC(C(=O)NC2C(=O)N3C2SC(C)(C)C3C(=O)O)c2ccccc2)C1=O (stereo not drawn) [Compound 2742]	25 (≈ 51.2 µM)	1.56 (≈ 3.19 µM)	1.56 (≈ 3.19 µM)	6.25 (≈ 12.8 µM)	3.13 (≈ 6.41 µM)	1.56 (≈ 3.19 µM)	100 (≈ 205 µM)	12.5 (≈ 25.6 µM)	25	100 (≈ 205 µM)	12.5 (≈ 25.6 µM)	12.5 (≈ 25.6 µM)	6.25 (≈ 12.8 µM)	100 (≈ 205 µM)	6.25 (≈ 12.8 µM)	6.25 (≈ 12.8 µM)	12.5	25 (≈ 51.2 µM)	25 (≈ 51.2 µM)	12.5 (≈ 25.6 µM)	MIC ECΔtolC MH+BP/CCCP ([9]; {}): 1.56 µg/mL (≈ 3.19 µM); MIC ECΔtolC MH+CCCP ([9]; {}): 6.25 µg/mL (≈ 12.8 µM); MIC ([12]; PA01, read-out: MIC PA MH+CCCP): 12.5 µg/mL (≈ 25.6 µM); MIC ([12]; PA01, read-out: MIC PA −): 25 µg/mL (≈ 51.2 µM); MIC [13]: 25 µg/mL (≈ 51.2 µM); MIC ECΔampC + [13]: 12.5 µg/mL
